# From ChEMBL document CHEMBL1138871, “Synthesis and HIV-integrase strand transfer inhibition activity of 7-hydroxy[1,3]thiazolo[5,4-b]pyridin-5(4H)-ones” (Bioorg Med Chem Lett, 2006)
# Assay: Inhibition of recombinant HIV integrase strand transfer activity
# Parameters: species or system Human immunodeficiency virus
# Method in brief: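 Recombinant integrase (2 µM) prebound to biotinylated donor DNA (0.66 µM) on streptavidin SPA beads, 5 min 37 °C in 25 mM MOPS pH 7.2, 23 mM NaCl, 10 mM MgCl₂, 10 mM DTT, 10% DMSO. Beads washed and resuspended to 570 nM integrase. Compound (6.7% DMSO final) preincubated 60 min 37 °C. Then [³H] target DNA at 7 nM final added, run 25–45 min 37 °C, EDTA-quenched, read by SPA. Means ± SE.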
row,Compound,IC50 [µM]
1,COc1ccc(-n2c(=O)c(C(=O)NCc3ccc(F)cc3)c(O)c3ncsc32)cc1,1
2,Cn1c(=O)c(C(=O)NCc2ccc(Cl)cc2)c(O)c2ncsc21,2.1
3,COC(=O)c1c(O)c2ncsc2n(Cc2ccc(OC)cc2)c1=O,4.2
4,COC(=O)c1c(O)c2ncsc2n(C)c1=O,> 500
5,COC(=O)c1c(O)c2ncsc2n(-c2ccc(OC)cc2)c1=O,> 500
6,CCn1c(=O)c(C(=O)OC)c(O)c2ncsc21,1.23
7,COC(=O)c1c(O)c2ncsc2n(C(C)C)c1=O,11
8,COC(=O)c1c(O)c2ncsc2n(-c2cccc(SC)c2)c1=O,> 500
9,O=C(NCc1ccc(F)cc1)c1c(O)c2ncsc2n(-c2ccccc2)c1=O,0.4
10,COC(=O)c1c(O)c2ncsc2n(-c2cccc([N+](=O)[O-])c2)c1=O,> 500
11,O=C(NCc1ccc(F)cc1)c1c(O)c2nc(Cc3ccc(F)cc3)sc2n(-c2ccccc2)c1=O,4
12,COC(=O)c1c(O)c2ncsc2n(-c2ccccc2)c1=O,> 500
13,COC(=O)c1c(O)c2ncsc2[nH]c1=O,> 500
14,O=C(NCc1ccc(F)cc1)c1c(O)c2ncsc2n(-c2cccc([N+](=O)[O-])c2)c1=O,17
15,CS(=O)(=O)c1cccc(-n2c(=O)c(C(=O)NCc3ccc(F)cc3)c(O)c3ncsc32)c1,0.93
16,O=C(NCc1ccc(F)cc1)c1c(O)c2ncsc2n(-c2cccc(C(F)(F)F)c2)c1=O,7
17,COC(=O)c1c(O)c2nc(Cc3ccc(F)cc3)sc2n(-c2ccccc2)c1=O,282
18,CCn1c(=O)c(C(=O)NCc2ccc(F)cc2)c(O)c2ncsc21,0.03
19,O=C(NCc1ccc(F)cc1)c1c(O)c2ncsc2[nH]c1=O,1.5
20,COc1ccc(Cn2c(=O)c(C(=O)NCc3ccc(F)cc3)c(O)c3ncsc32)cc1,4
21,COC(=O)c1c(O)c2ncsc2n(-c2cccc(C(F)(F)F)c2)c1=O,> 500
22,COC(=O)c1c(O)c2nc(Cc3ccc(F)cc3)sc2n(C)c1=O,35
23,Cn1c(=O)c(C(=O)NCc2ccc(F)cc2)c(O)c2ncsc21,0.7
24,CC(C)n1c(=O)c(C(=O)NCc2ccc(F)cc2)c(O)c2ncsc21,0.19
25,CSc1cccc(-n2c(=O)c(C(=O)NCc3ccc(F)cc3)c(O)c3ncsc32)c1,7
26,Cn1c(=O)c(C(=O)NCc2ccc(F)cc2)c(O)c2nc(Cc3ccc(F)cc3)sc21,151
27,C[S+]([O-])c1cccc(-n2c(=O)c(C(=O)NCc3ccc(F)cc3)c(O)c3ncsc32)c1 (stereo not drawn),2
28,O=C(/C=C(\O)c1nc[nH]n1)c1ccc(Cc2ccc(F)cc2)o1 [S-1360],0.16
